The results in this text go back to ChEMBL document CHEMBL4392836, “Second-generation aryl isonitrile compounds targeting multidrug-resistant Staphylococcus aureus” (Bioorg Med Chem, 2019).

The test system of series [1] is Staphylococcus aureus. Briefly: Antibacterial activity against methicillin-resistant Staphylococcus aureus NRS123 USA400 after 18 to 24 hrs by broth microdilution assay. Type of series: functional. In short, it runs like this: (§1)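 CLSI broth microdilution with modifications. Bacteria cultured in TSB and exposed to compounds or control antibiotics in triplicate. Plates incubated aerobically at 37 °C for 18–24 h. MIC is the lowest concentration preventing visible growth.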
For orientation: Broth dilution looks for growth in wells or tubes with falling amounts of substance.

Series [2] deals with Staphylococcus aureus. As to the kind of experiment: Antibacterial activity against methicillin-resistant Staphylococcus aureus USA300 NRS384 after 18 to 24 hrs by broth microdilution assay. In kind it is functional. In short, it runs like this: as §1
Series [3] has as its system Enterobacter cloacae. As to the kind of experiment: Antibacterial activity against Enterobacter cloacae BAA1134 after 18 to 24 hrs in presence of colistin by broth microdilution assay. Type of series: functional. In short, it runs like this:
(§2)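 To permeabilize the outer membrane, CLSI broth microdilution in TSB (triplicate) was run with subinhibitory colistin: ¼ × MIC for A. baumannii, E. cloacae and E. coli strains, and P. aeruginosa; ½ × MIC for K. pneumoniae. Plates incubated aerobically at 37 °C for 18–24 h. MIC taken as the lowest concentration with no visible growth.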

Series [4] concerns Acinetobacter baumannii. Briefly: Antibacterial activity against Acinetobacter baumannii BAA1605 after 18 to 24 hrs in presence of colistin by broth microdilution assay. Type of series: functional. The essentials:
as §2

The subject of series [5] is Pseudomonas aeruginosa. As to the kind of experiment: Antibacterial activity against Pseudomonas aeruginosa ATCC 15442 after 18 to 24 hrs by broth microdilution assay. In kind it is functional. In short, it runs like this: (§3)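 Broth microdilution MIC per CLSI guidelines with modifications. Bacteria grown in TSB and exposed to compounds or control antibiotics in triplicate. Plates incubated aerobically at 37 °C for 18–24 h. MIC taken as the lowest concentration with no visible growth.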

Series [6] concerns Escherichia coli. Briefly: Antibacterial activity against Escherichia coli BW25113 after 18 to 24 hrs in presence of colistin by broth microdilution method. Type of series: functional. In short, it runs like this: as §2
Series [7] concerns Klebsiella pneumoniae. Briefly: Antibacterial activity against Klebsiella pneumoniae ATCC BAA-1705 after 18 to 24 hrs in presence of colistin by broth microdilution assay. Type of series: functional. In short, it runs like this:
as §2

In series [8] the test system is Pseudomonas aeruginosa. As to the kind of experiment: Antibacterial activity against Pseudomonas aeruginosa ATCC 15442 after 18 to 24 hrs in presence of colistin by broth microdilution assay. Type of series: functional. In short, it runs like this:
as §2

For series [9], the system named is Enterobacter cloacae. Briefly: Antibacterial activity against Enterobacter cloacae BAA1134 after 18 to 24 hrs by broth microdilution assay. In kind it is functional. The essentials:
as §3

For series [10], the system named is Klebsiella pneumoniae. Briefly: Antibacterial activity against Klebsiella pneumoniae ATCC BAA-1705 after 18 to 24 hrs by broth microdilution assay. Type of series: functional. The essentials:
as §3

The test system of series [11] is Escherichia coli. As to the kind of experiment: Antibacterial activity against Escherichia coli BW25113 after 18 to 24 hrs in absence of colistin by broth microdilution method. Type of series: functional. In short, it runs like this:
as §3

The subject of series [12] is Escherichia coli. Briefly: Antibacterial activity against AcrAB-TolC deficient Escherichia coli […] after 18 to 24 hrs in absence of colistin by broth microdilution method. In kind it is functional. The essentials:
as §3

The test system of series [13] is Escherichia coli. As to the kind of experiment: Antibacterial activity against AcrAB-TolC deficient Escherichia coli […] after 18 to 24 hrs in presence of colistin by broth microdilution method. Type of series: functional. The essentials: as §2
Series [14] deals with Acinetobacter baumannii. As to the kind of experiment: Antibacterial activity against Acinetobacter baumannii BAA1605 after 18 to 24 hrs by broth microdilution assay. In kind it is functional. The essentials:
as §3

The test system of series [15] is Staphylococcus aureus. Briefly: Antibacterial activity against vancomycin-resistant Staphylococcus aureus VRS10 after 18 to 24 hrs by broth microdilution assay. Type of series: functional. The essentials: as §1
Series [16] concerns Staphylococcus aureus. As to the kind of experiment: Antibacterial activity against methicillin-resistant Staphylococcus aureus NRS119 after 18 to 24 hrs by broth microdilution assay. In kind it is functional. The essentials:
as §1

The test system of series [17] is Staphylococcus aureus. As to the kind of experiment: Antibacterial activity against methicillin-resistant Staphylococcus aureus USA300 infected in Balb/c mouse assessed as reduction in bacterial burden in wounded skin area at 2% administered topically twice daily for 5 consecutive days measured 12 hrs post last dose relative to control. Type of series: functional. More on the design: scale not given: the % may be the effect or the level left. In short, it runs like this:
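Eight-week-old female Balb/c mice (n = 5 per group) received an intradermal injection of 40 μL of 1.32 × 10⁹ CFU/mL MRSA USA300. From abscess formation (~48 h), a 2% suspension in petroleum jelly was applied topically twice daily for 5 days, with a vehicle-only group. Mice were euthanized 12 h after the last dose. Wounds were homogenized in PBS, serially diluted and plated on mannitol salt agar (≥16 h, 37 °C). CFU reduction was calculated against vehicle.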

Series [18] relates to Staphylococcus epidermidis. As to the kind of experiment: Antibacterial activity against methicillin-resistant Staphylococcus epidermidis NRS101 after 18 to 24 hrs by broth microdilution assay. Type of series: functional. In short, it runs like this: as §1
Series [19] relates to Staphylococcus aureus. As to the kind of experiment: Bacteriostatic activity against methicillin-resistant Staphylococcus aureus USA400 NRS123 at 4 times MIC measured after 24 hrs by time-kill assay. In kind it is functional, organism-based.
In another series the test system is Mus musculus. As to the kind of experiment: Induction of inflammation in wounded skin area of Balb/c mouse infected with methicillin-resistant Staphylococcus aureus USA300 at 2% administered topically twice daily for 5 consecutive days measured 4 times daily during compound dosing. Type of series: organism-based. The note with it: in vivo, topical_or_ocular. In short, it runs like this:
(§4)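 Female Balb/c mice with intradermal MRSA USA300 abscesses were treated topically twice daily for 5 days with a 2% suspension in petroleum jelly, alongside a vehicle group. Mice were checked at least four times daily during infection and treatment for adverse reactions. Wounds were examined for inflammation and toxicity.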

Series [20] in a line: Cytotoxicity against human HaCaT cells assessed as cell viability at 128 uM measured after 24 hrs by MTS assay. The settings on record: read-out: Activity. Type of series: cell-based. In short, it runs like this: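 HaCaT keratinocytes grown in DMEM with 10% FBS at 37 °C, 5% CO₂. Compounds tested at 16, 32, 64 and 128 µM in triplicate for 24 h; controls received matching DMSO. Viability expressed as percent of DMSO-treated cells (mean ± SD).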
(In general: Tetrazolium assays rely on reduction of a dye to a coloured formazan, in cell work by metabolically active cells.)

A further series has as its system Enterococcus faecium. Briefly: Antibacterial activity against vancomycin-resistant Enterococcus faecium ATCC 700221 after 18 to 24 hrs by broth microdilution assay. Type of series: functional. In short, it runs like this: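 Broth microdilution per CLSI with modifications. Cultured in BHI and exposed to compounds in triplicate. Incubated aerobically at 37 °C for 18–24 h. MIC read as the lowest concentration with no visible growth.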

Another series has as its system Streptococcus pneumoniae. Briefly: Antibacterial activity against penicillin-resistant Streptococcus pneumoniae ATCC 700677 after 18 to 24 hrs by broth microdilution assay. In kind it is functional. In short, it runs like this: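 CLSI broth microdilution with modifications. Bacteria exposed to compounds in triplicate and incubated at 37 °C with 5% CO₂ for 18–24 h. MIC is the lowest concentration preventing visible growth.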

A short description of series [21]: Toxicity in wounded skin area of Balb/c mouse infected with methicillin-resistant Staphylococcus aureus USA300 at 2% administered topically twice daily for 5 consecutive days measured 4 times daily during compound dosing. The settings on record: in vivo, topical_or_ocular. In short, it runs like this:
as §4

Series [22] concerns Staphylococcus aureus. Briefly: Antibacterial activity against vancomycin-resistant Staphylococcus aureus VRS11a after 18 to 24 hrs by broth microdilution assay. In kind it is functional. The essentials: as §1
Series [23] has as its system Staphylococcus aureus. Briefly: Antibacterial activity against methicillin-sensitive Staphylococcus aureus NRS107 after 18 to 24 hrs by broth microdilution assay. In kind it is functional. In short, it runs like this:
as §1

The test system of series [24] is Staphylococcus aureus. As to the kind of experiment: Antibacterial activity against methicillin-resistant Staphylococcus aureus NRS385 USA500 after 18 to 24 hrs by broth microdilution assay. Type of series: functional. In short, it runs like this: as §1

In brackets after ≈: the same amount, converted by molar mass. Activity calls are given as the source filed them. The rule behind the calls is not given here.

As usually defined, the MIC is the lowest concentration found to suppress growth. `N#Cc1ccc(/C=C/c2ccccc2C#N)cc1` returned an MIC against Staphylococcus aureus [1] of 16 µM (≈ 3.68 µg/mL).

`CC/C(=C\c1ccccc1C#N)c1ccccc1` returned an MIC in the series with Staphylococcus aureus [2] of 4 µM (≈ 0.933 µg/mL).

As for `N#Cc1ccc(CCC2CCc3ccccc3N2)cc1` (configuration not stated), in the series with Staphylococcus aureus [1], the MIC is 16 µM (≈ 4.2 µg/mL).

As to `N#Cc1ccc(/C=C/c2ccc(Cl)c(Cl)c2)cc1`, the MIC against Staphylococcus aureus [1] is more than 64 µM.

In the series with Staphylococcus aureus [1], `COc1ccc(/C=C/c2ccc(C#N)cc2)cc1` showed an MIC of 32 µM (≈ 7.53 µg/mL).

In the series on Staphylococcus aureus [1], `COc1cc(/C=C/c2ccc(C#N)cc2)cc(OC)c1` displayed an MIC of 64 µM (≈ 17 µg/mL).

Take `CC[C@H]1OC(=O)[C@H](C)[C@@H](O[C@H]2C[C@@](C)(OC)[C@@H](O)[C@H](C)O2)[C@H](C)[C@@H](O[C@@H]2O[C@H](C)C[C@H](N(C)C)[C@H]2O)[C@](C)(O)C[C@@H](C)C(=O)[C@H](C)[C@@H](O)[C@]1(C)O` [ERYTHROMYCIN]: the MIC was 1 µM in the series on Enterobacter cloacae [3]; 4 µM in the series with Acinetobacter baumannii [4]; more than 64 µM with Pseudomonas aeruginosa [5]; 1 µM in the series with Escherichia coli [6]; 16 µM with Klebsiella pneumoniae [7]; 4 µM with Pseudomonas aeruginosa [8]. Besides, the MIC is more than 64 µM in the series with Enterobacter cloacae [9]; more than 64 µM against Klebsiella pneumoniae [10]; 64 µM (≈ 47 µg/mL) against Escherichia coli [11]; 2 µM (≈ 1.47 µg/mL) with Escherichia coli [12]; 0.5 µM in the series with Escherichia coli [13]; 16 µM (≈ 11.7 µg/mL) with Acinetobacter baumannii [14].

For the compound `N#Cc1ccc(/C=C/c2ccc3ccccc3n2)cc1`, the minimum inhibitory concentration (MIC) with Staphylococcus aureus [15] came to 32 µM (≈ 8.2 µg/mL); against Staphylococcus aureus [2] it was 4 µM (≈ 1.03 µg/mL); with Staphylococcus aureus [16] it was 4 µM (≈ 1.03 µg/mL); in the series with Staphylococcus aureus [1], 8 µM (≈ 2.05 µg/mL).

`N#Cc1ccc(/C=C/c2ccc(C(F)(F)F)cc2)cc1`: the MIC with Staphylococcus aureus [1] is 32 µM (≈ 8.74 µg/mL).

With `N#Cc1ccc(/C=C/c2ccco2)cc1`, in the series on Staphylococcus aureus [1], 32 µM (≈ 6.25 µg/mL) was the least that counted as inhibitory (MIC).

As to `N#Cc1ccc(/C=C/c2ccc(C#N)cc2)cc1`, the MIC in the series on Enterobacter cloacae [3] is 4 µM; with Acinetobacter baumannii [4], 16 µM; against Pseudomonas aeruginosa [5] it was more than 64 µM; in series [18] it was 1 µM (≈ 0.23 µg/mL); in the series on Escherichia coli [6], more than 64 µM; in the series on Klebsiella pneumoniae [7] it was more than 64 µM. The MIC is more than 64 µM in the series with Pseudomonas aeruginosa [8]; more than 64 µM with Enterobacter cloacae [9]; 8 µM (≈ 1.84 µg/mL) against Staphylococcus aureus [15]; 2 µM (≈ 0.461 µg/mL) in the series on Staphylococcus aureus [2]; more than 64 µM against Enterococcus faecium; 8 µM (≈ 1.84 µg/mL) against Streptococcus pneumoniae. For the same compound, the MIC in the series on Staphylococcus aureus [16] is 1 µM (≈ 0.23 µg/mL); in the series with Klebsiella pneumoniae [10], more than 64 µM; in the series on Escherichia coli [11] it was more than 64 µM; with Staphylococcus aureus [22], 8 µM (≈ 1.84 µg/mL); with Staphylococcus aureus [1], 8 µM (≈ 1.84 µg/mL); in the series with Staphylococcus aureus [23], 4 µM (≈ 0.921 µg/mL). Moreover, the MIC against Escherichia coli [12] is more than 64 µM; with Escherichia coli [13], more than 64 µM; in the series with Staphylococcus aureus [24], 8 µM (≈ 1.84 µg/mL); in the series on Acinetobacter baumannii [14] it was more than 64 µM. Besides, the Activity with Staphylococcus aureus [17] was 79.02%; in the series with Mus musculus, “Non-Toxic”; in [21] it was “Non-Toxic”. Also, the outcome in the series on Staphylococcus aureus [19] was Active. Further, in series [20], the viability at 24 h, 128 µM was more than 90%.

In the series on Staphylococcus aureus [1], `N#Cc1ccc(CCc2ccc(C#N)cc2)cc1` showed an MIC of more than 64 µM.
